For test [1], the system named is Musca domestica. In words: Toxicity against SCR-susceptible Musca domestica (house fly) assessed as mortality compound administered by intrathoracic injection 1 to 2 hr after piperonyl butoxide treatment measured 24 hr post compound treatment relative to ryanodine. In kind it is functional.
For test [2], the system named is Musca domestica. Put plainly: Toxicity against SCR-susceptible Musca domestica (house fly) assessed as immobility compound administered by intrathoracic injection 1 to 2 hr after piperonyl butoxide treatment measured 4 hr post compound treatment relative to ryanodine. It counts as functional. The procedure, abridged: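 Adult female flies pretreated with piperonyl butoxide (5 μg in 0.5 μL acetone, ventral abdomen); 1-2 h later, 0.22 μL ryanoid in DMSO injected into the thorax. Knockdown scored at 4 h and KD50 derived. Ten flies per dose, 1.50-2-fold dose steps, two or more experiments (or single determinations where estimated).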

For test [3], the target named is Ryanodine receptor 3 (Mus musculus) (UniProt A2AGL3). In words: Binding affinity to ryanodine receptor in Mus musculus albino Swiss-Webster (mouse) brain relative to ryanodine.
Test [4] deals with Ryanodine receptor 1 (Oryctolagus cuniculus) (UniProt P11716). In words: Displacement of [3H]ryanodine from Ca2+-ryanodine receptor in Oryctolagus cuniculus (rabbit) skeletal muscle sarcoplasmic reticulum after 1 hr by competitive inhibition assay in presence of ATP relative to ryanodine. Put shortly: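 Unlabeled ryanoid introduced in DMSO (1% final) before incubation. Filtration, washes in 150 mM KCl/10 mM Hepes pH 7.4. Nonspecific binding: 10 μM dehydroryanodine. IC50 from LIGAND; duplicate experiments.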

Test [5] shares this target. In words: Displacement of [3H]ryanodine from Ca2+-ryanodine receptor in Oryctolagus cuniculus (rabbit) skeletal muscle sarcoplasmic reticulum after 2 hr by competitive inhibition assay relative to ryanodine. The procedure, abridged: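 No ATP. […] Ryanoid given in DMSO (1% final). Glass-fiber filtration; three washes with ice-cold buffer a using Tris HCl instead of Hepes. Nonspecific binding with 10 μM dehydroryanodine. IC50 calculated by LIGAND; duplicate experiments.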

Structures are written as SMILES.

Chain of Ryanodine receptor 3 (Mus musculus) (A2AGL3 whole entry): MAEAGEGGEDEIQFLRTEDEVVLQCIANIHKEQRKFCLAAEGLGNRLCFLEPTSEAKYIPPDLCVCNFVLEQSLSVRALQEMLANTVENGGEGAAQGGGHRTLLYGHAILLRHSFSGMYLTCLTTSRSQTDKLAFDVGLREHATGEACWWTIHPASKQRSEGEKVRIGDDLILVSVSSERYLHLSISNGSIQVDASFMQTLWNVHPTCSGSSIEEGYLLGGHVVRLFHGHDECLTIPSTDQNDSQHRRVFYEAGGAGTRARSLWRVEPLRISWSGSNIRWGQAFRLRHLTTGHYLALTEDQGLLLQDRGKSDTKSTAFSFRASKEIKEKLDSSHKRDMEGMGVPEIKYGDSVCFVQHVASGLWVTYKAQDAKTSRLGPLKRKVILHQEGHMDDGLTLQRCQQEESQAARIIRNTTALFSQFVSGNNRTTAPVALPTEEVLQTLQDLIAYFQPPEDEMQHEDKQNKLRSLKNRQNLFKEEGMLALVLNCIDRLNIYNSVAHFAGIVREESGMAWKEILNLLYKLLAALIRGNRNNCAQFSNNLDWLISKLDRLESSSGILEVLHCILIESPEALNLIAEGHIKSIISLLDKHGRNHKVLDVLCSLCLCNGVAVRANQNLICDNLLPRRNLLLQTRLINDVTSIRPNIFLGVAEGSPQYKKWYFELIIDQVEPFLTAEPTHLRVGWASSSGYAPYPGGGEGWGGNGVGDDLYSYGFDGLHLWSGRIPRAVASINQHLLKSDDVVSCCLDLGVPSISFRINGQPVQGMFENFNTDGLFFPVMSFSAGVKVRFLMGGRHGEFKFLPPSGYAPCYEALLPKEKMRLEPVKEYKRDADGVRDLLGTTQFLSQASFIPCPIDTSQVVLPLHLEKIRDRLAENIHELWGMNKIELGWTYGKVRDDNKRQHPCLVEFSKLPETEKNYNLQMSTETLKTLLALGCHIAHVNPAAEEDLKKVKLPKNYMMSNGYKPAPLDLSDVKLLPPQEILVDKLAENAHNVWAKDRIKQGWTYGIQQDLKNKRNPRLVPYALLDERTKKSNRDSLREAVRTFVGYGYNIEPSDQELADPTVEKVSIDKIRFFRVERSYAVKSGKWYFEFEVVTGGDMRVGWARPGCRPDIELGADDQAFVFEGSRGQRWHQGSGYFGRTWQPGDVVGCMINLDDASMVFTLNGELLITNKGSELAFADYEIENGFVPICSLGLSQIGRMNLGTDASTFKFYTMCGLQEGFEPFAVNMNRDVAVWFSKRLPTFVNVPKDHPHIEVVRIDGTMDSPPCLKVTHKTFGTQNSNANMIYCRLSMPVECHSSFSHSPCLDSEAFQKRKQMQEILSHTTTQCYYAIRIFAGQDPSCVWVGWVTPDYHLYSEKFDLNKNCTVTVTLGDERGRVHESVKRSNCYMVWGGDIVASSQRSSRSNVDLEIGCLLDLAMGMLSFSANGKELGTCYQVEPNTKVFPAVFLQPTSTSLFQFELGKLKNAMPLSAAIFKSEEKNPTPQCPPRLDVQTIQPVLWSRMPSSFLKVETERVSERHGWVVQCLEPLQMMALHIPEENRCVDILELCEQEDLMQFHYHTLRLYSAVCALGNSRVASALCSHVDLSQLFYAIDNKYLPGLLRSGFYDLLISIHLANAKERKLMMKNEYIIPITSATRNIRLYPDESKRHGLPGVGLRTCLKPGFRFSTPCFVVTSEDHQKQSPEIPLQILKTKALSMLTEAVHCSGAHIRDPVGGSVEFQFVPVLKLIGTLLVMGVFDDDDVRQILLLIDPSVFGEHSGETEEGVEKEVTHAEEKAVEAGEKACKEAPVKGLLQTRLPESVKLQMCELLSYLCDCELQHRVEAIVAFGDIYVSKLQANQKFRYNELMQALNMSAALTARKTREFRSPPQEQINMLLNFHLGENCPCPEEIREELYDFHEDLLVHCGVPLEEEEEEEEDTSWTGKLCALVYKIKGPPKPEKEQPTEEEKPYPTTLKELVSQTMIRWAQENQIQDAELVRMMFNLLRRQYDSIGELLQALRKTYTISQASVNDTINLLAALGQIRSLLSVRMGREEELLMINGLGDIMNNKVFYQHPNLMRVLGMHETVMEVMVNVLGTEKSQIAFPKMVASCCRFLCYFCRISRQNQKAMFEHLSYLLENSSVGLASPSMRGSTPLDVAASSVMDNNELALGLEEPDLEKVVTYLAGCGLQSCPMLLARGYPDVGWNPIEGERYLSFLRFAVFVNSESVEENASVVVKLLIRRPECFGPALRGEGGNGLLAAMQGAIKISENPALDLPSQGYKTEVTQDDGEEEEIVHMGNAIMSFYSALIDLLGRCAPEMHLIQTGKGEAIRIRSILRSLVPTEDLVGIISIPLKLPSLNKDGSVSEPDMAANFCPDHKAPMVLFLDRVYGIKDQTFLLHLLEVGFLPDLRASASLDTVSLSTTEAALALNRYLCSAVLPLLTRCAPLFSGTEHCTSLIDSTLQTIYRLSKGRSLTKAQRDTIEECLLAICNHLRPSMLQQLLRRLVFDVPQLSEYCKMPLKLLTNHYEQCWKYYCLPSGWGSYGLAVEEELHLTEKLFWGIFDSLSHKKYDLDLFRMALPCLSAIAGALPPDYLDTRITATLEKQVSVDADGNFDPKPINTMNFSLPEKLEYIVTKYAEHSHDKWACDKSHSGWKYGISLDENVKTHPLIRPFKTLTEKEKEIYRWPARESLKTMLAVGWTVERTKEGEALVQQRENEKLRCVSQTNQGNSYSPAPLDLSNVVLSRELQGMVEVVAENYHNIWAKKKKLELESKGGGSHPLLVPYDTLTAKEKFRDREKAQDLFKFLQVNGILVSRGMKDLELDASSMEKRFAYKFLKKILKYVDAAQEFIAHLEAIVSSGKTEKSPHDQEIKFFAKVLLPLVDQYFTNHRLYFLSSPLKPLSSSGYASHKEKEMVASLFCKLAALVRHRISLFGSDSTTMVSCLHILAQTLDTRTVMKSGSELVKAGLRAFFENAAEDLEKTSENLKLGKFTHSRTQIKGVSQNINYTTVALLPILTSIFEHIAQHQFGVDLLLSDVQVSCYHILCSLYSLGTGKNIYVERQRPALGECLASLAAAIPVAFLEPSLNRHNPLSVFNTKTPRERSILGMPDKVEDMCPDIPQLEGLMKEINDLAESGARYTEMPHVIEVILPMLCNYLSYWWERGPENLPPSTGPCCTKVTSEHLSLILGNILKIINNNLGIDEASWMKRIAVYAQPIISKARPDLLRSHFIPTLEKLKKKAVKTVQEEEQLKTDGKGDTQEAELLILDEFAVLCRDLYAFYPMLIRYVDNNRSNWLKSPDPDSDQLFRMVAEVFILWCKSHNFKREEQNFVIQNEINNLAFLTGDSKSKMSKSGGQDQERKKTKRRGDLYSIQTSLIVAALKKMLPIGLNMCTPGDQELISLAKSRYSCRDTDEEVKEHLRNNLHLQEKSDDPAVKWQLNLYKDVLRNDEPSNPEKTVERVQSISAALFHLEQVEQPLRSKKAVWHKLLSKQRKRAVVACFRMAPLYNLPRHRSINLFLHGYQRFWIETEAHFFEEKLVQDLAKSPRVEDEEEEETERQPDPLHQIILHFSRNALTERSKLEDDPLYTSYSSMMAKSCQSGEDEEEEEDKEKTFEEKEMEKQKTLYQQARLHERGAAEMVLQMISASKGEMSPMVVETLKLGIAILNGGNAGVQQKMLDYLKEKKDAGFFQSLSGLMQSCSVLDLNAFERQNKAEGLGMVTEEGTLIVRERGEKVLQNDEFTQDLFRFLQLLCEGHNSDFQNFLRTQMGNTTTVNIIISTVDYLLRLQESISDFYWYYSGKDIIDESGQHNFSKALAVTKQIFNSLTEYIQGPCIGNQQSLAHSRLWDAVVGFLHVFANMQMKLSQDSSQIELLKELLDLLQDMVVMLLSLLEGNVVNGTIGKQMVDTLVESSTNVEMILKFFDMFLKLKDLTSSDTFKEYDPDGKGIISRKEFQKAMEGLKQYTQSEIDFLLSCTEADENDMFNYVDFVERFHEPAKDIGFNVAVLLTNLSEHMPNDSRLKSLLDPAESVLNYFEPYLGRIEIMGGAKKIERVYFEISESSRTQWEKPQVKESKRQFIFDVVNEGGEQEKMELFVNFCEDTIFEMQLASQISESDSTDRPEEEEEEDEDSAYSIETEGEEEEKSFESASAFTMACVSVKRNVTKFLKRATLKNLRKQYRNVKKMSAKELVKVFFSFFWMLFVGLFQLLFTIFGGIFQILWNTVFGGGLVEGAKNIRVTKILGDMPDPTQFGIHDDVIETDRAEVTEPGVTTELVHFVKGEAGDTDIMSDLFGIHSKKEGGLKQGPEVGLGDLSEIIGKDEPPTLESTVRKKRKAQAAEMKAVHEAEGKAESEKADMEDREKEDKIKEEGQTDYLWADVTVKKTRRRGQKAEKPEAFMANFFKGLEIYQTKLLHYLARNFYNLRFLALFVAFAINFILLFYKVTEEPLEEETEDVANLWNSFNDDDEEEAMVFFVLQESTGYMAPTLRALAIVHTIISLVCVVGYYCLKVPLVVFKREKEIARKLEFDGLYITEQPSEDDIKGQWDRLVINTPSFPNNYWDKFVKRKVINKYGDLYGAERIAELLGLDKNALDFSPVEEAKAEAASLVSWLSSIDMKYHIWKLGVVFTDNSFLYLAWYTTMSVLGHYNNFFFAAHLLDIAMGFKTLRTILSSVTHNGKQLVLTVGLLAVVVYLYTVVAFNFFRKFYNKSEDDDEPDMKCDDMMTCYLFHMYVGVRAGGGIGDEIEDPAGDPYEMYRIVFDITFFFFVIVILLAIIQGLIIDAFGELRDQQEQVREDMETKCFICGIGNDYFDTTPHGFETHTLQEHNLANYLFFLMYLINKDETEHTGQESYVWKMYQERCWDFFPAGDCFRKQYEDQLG

With `CC(C)[C@@]1(O)[C@@H](OC(=O)c2ccc[nH]2)[C@]2(NO)O[C@@]3(O)[C@]45O[C@@](O)(C[C@@]2(C)[C@@]4(O)CC[C@H](C)[C@H]5O)[C@]31C`, the Ratio in the test on Musca domestica [1] was determined as 200; with Musca domestica [2], 270; in test [3] it was 21; in test [4], 29; in test [5], 14.

As to `CO/N=C1/[C@H](OC(=O)c2ccc[nH]2)[C@](O)(C(C)C)[C@@]2(C)C(=O)[C@]34O[C@@]2(O)C[C@@]1(C)[C@@]3(O)CC[C@H](C)[C@H]4O`, the Ratio with Musca domestica [1] came out at 12; in the test with Musca domestica [2], 10; in test [3], 0.7; in test [4], 0.86; in test [5] it was 0.75.

In the case of `CC(C)[C@@]1(O)[C@@H](OC(=O)c2ccc[nH]2)C(=O)[C@@]2(C)C[C@]3(O)O[C@]4(/C(=N\O)[C@]13C)[C@H](O)[C@@H](C)CC[C@@]42O`, the Ratio was found to be 30 in the test with Musca domestica [1]; 8 with Musca domestica [2]; 1.9 in test [3]; 3.1 in test [4]; 1.7 in test [5].

With `CON[C@@]12O[C@@]3(O)[C@]45O[C@@](O)(C[C@@]1(C)[C@@]4(O)CC[C@H](C)[C@H]5O)[C@@]3(C)[C@@](O)(C(C)C)[C@H]2OC(=O)c1ccc[nH]1`, the Ratio in the test on Musca domestica [1] was 8; in the test on Musca domestica [2], 13; in test [3] it was 27; in test [4], 23; in test [5], 23.

On to `CC(C)[C@@]1(O)[C@@H](OC(=O)c2ccc[nH]2)C(=O)[C@@]2(C)C[C@]3(O)O[C@]4(C(=O)[C@]13C)[C@H](O)[C@@H](C)CC[C@@]42O` [4,12-SECO-4,12-DIOXORYANODIN], for which the Ratio in the test with Musca domestica [1] was found to be 2; with Musca domestica [2] it was 0.85; in test [4], 1.8; in test [5], 1.6.

As for `CC(C)[C@@]1(O)[C@@H](OC(=O)c2ccc[nH]2)/C(=N/O)[C@@]2(C)C[C@]3(O)O[C@]4(C(=O)[C@]13C)[C@H](O)[C@@H](C)CC[C@@]42O`, the Ratio was determined as 6 with Musca domestica [1]; 2.7 in the test with Musca domestica [2]; 0.78 in test [3]; 0.88 in test [4]; 0.76 in test [5].

In the case of `CC(C)[C@@]1(O)[C@@H](OC(=O)c2ccc[nH]2)[C@@]2(O)[C@@]3(C)C[C@]4(O)O[C@@]5([C@H](O)[C@@H](CSCCO)CC[C@]35O)[C@@]2(O)[C@]14C`, the Ratio in the test on Musca domestica [1] turned out to be 6; in the test on Musca domestica [2], 5; in test [3], 0.86.

As to `CC(C)[C@@]1(O)[C@@H](OC(=O)c2ccc[nH]2)[C@]2(O)O[C@@]3(NO)[C@]45O[C@@](O)(C[C@@]2(C)[C@@]4(O)CC[C@H](C)[C@H]5O)[C@]31C`, the Ratio came out at 12 with Musca domestica [1]; 20 in the test on Musca domestica [2]; 11 in test [3]; 11 in test [4]; 9 in test [5].

For `C=C1CC[C@@]2(O)[C@]3(O[C@@]4(O)C[C@]2(C)C(=O)[C@H](OC(=O)c2ccc[nH]2)[C@](O)(C(C)C)[C@@]4(C)C3=O)[C@@H]1O` [4,12-SECO-4,12-DIOXODEHYDRORYANODIN], the Ratio in the test on Musca domestica [1] was 4; in the test with Musca domestica [2] it was 4; in test [3], 1.1; in test [4] it was 0.97; in test [5], 0.79.

With `CC(C)[C@@]1(O)[C@@H](OC(=O)c2ccc[nH]2)/C(=N/OCc2ccccc2)[C@@]2(C)C[C@]3(O)O[C@]4(C(=O)[C@]13C)[C@H](O)[C@@H](C)CC[C@@]42O`, the Ratio in the test with Musca domestica [1] came out at 1; in the test with Musca domestica [2], 0.8; in test [3], 0.94; in test [4] it was 2.1; in test [5], 1.3.

Consider `CCCSC[C@H]1CC[C@]2(O)[C@]3(C)C[C@]4(O)O[C@@]2([C@@H]1O)[C@]1(O)[C@@]3(O)[C@H](OC(=O)c2ccc[nH]2)[C@](O)(C(C)C)[C@@]14C`, for which the values for the Ratio (with Musca domestica [1]; in the test on Musca domestica [2]; in test [3]) were 6, 4 and 0.88, respectively.

On to `CC(C)[C@@]1(O)[C@@H](OC(=O)c2ccc[nH]2)[C@]2(NOCc3ccccc3)O[C@@]3(O)[C@]45O[C@@](O)(C[C@@]2(C)[C@@]4(O)CC[C@H](C)[C@H]5O)[C@]31C`, for which the Ratio worked out at 2 with Musca domestica [2], 8.3 in test [3], 21 in test [4] and 13 in test [5].

In the case of `CON[C@@]12O[C@@]3(O)[C@H](OC(=O)c4ccc[nH]4)[C@](O)(C(C)C)[C@]1(C)[C@]1(O)C[C@@]3(C)[C@@]3(O)CC[C@H](C)[C@@H](O)[C@@]32O1`, the Ratio with Musca domestica [1] is 2; in the test on Musca domestica [2] it was 1.3.

Regarding `C=C1CC[C@]2(O)[C@]3(C)C[C@]4(O)O[C@@]2([C@@H]1O)[C@]1(NNC(N)=O)O[C@@]3(O)[C@H](OC(=O)c2ccc[nH]2)[C@](O)(C(C)C)[C@@]14C`, the Ratio in the test on Musca domestica [2] was <4; in test [4], 4.4; in test [5], 6.1.

For the compound `C=C1CC[C@]2(O)[C@]3(C)C[C@]4(O)O[C@@]2([C@@H]1O)[C@]1(O)O[C@@]3(NNc2ccccc2)[C@H](OC(=O)c2ccc[nH]2)[C@](O)(C(C)C)[C@@]14C`, the Ratio in the test with Musca domestica [2] is <2; in test [3] it was 2.5; in test [4], 6.1; in test [5], 5.4.

In the case of `C=C1CC[C@]2(O)[C@]3(C)C[C@]4(O)O[C@@]2([C@@H]1O)[C@]1(O)O[C@@]3(NNC(=O)c2ccccc2)[C@H](OC(=O)c2ccc[nH]2)[C@](O)(C(C)C)[C@@]14C`, the Ratio is 40 with Musca domestica [1], 13 in the test with Musca domestica [2] and 6.5 in test [4].

On to `CON[C@@]12O[C@H]3[C@]45O[C@@](O)(C[C@@]1(C)[C@@]4(O)CC[C@H](C)[C@H]5O)[C@@]3(C)[C@@](O)(C(C)C)[C@H]2OC(=O)c1ccc[nH]1`, for which the Ratio in the test on Musca domestica [1] amounted to 20; with Musca domestica [2], 7; in test [3], 28; in test [4] it was 34; in test [5], 20.

Regarding `CC(C)[C@@]1(O)[C@@H](OC(=O)c2ccc[nH]2)[C@]2(NO)O[C@H]3[C@]45O[C@@](O)(C[C@@]2(C)[C@@]4(O)CC[C@H](C)[C@H]5O)[C@]31C`, the Ratio is 100 in the test on Musca domestica [1]; 200 in the test on Musca domestica [2]; 43 in test [3]; 67 in test [4]; 50 in test [5].

For the compound `C=C1CC[C@]2(O)[C@]3(C)C[C@]4(O)O[C@@]2([C@@H]1O)[C@]1(NNc2ccccc2)O[C@@]3(O)[C@H](OC(=O)c2ccc[nH]2)[C@](O)(C(C)C)[C@@]14C`, the Ratio was <3 in the test with Musca domestica [1]; <1.3 in the test with Musca domestica [2]; 3.3 in test [3]; 3 in test [4]; 2.6 in test [5].

With `C=C1CC[C@]2(O)[C@]3(C)C[C@]4(O)O[C@@]2([C@@H]1O)[C@]1(O)[C@@]3(O)[C@H](OC(=O)c2ccc[nH]2)[C@](O)(C(C)C)[C@@]14C` [DEHYDRORYANODINE], the Ratio with Musca domestica [1] came to 136; in the test on Musca domestica [2], 90; in test [3], 77; in test [4], 112; in test [5], 91.

As for `CC(C)[C@@]1(O)[C@@H](OC(=O)c2ccc[nH]2)[C@@H](O)[C@@]2(C)C[C@]3(O)O[C@@]4([C@H](O)[C@@H](C)CC[C@@]42O)[C@@H](O)[C@]13C`, the Ratio in test [3] came to 5.4; in test [4], 5.3; in test [5], 4.7.

With `CC(C)[C@@]1(O)[C@@H](OC(=O)c2ccc[nH]2)[C@@]2(O)[C@@]3(C)C[C@]4(O)O[C@@]5([C@H](O)[C@@H](CSC(C)(C)C)CC[C@]35O)[C@@]2(O)[C@]14C`, the Ratio in the test with Musca domestica [2] amounted to 2; in test [3], 0.41.

Take `CC(C)[C@@]1(O)[C@@H](OC(=O)c2ccc[nH]2)[C@@H]2O[C@@]3(O)[C@]45O[C@@](O)(C[C@@]2(C)[C@@]4(O)CC[C@H](C)[C@H]5O)[C@]31C`: the Ratio with Musca domestica [1] was 40; with Musca domestica [2] it was 27; in test [3], 21; in test [4], 19; in test [5] it was 28.

`C=C1CC[C@]2(O)[C@]3(C)C[C@]4(O)O[C@@]2([C@@H]1O)[C@]1(O)O[C@@]3(NNC(N)=O)[C@H](OC(=O)c2ccc[nH]2)[C@](O)(C(C)C)[C@@]14C`: the Ratio with Musca domestica [1] came to 6; in the test on Musca domestica [2], 10; in test [4] it was 6.6; in test [5], 10.

As for `C=C1CC[C@]2(O)[C@]3(C)C[C@]4(O)O[C@@]2([C@@H]1O)[C@]1(/N=N/c2ccccc2)O[C@@]3(O)[C@H](OC(=O)c2ccc[nH]2)[C@](O)(C(C)C)[C@@]14C`, the Ratio with Musca domestica [2] worked out at 6; in test [3], 3.6; in test [4], 6.3; in test [5], 4.7.

With `C=C1CC[C@]2(O)[C@]3(C)C[C@]4(O)O[C@@]2([C@@H]1O)[C@]1(O)O[C@@]3(NN)[C@H](OC(=O)c2ccc[nH]2)[C@](O)(C(C)C)[C@@]14C`, the Ratio in the test with Musca domestica [1] is 60; in the test on Musca domestica [2], 50; in test [3] it was 14; in test [4], 14; in test [5], 11.
